Published values gathered from unrelated publications.
Lines come from different studies, so protocols differ.
CDK5: Cyclin-dependent kinase 5 (CDK5, Homo sapiens, UniProt Q00535)
CDK5 with p35: Cyclin-dependent kinase 5, with p35 (CDK5, Homo sapiens, UniProt Q00535)

SMILES | target | test | setting | measurement | result
Cn1cncc1[C@](O)(COc1ccc(C#N)cc1-c1ccc(OC(F)(F)F)cc1)c1ccc(C#N)cc1 | CDK5 | cell-free assay, competition with immobilised ligand | 1 µM | remaining binding | 92%
Cn1cc(-c2cccc(N3CCc4c(sc5c4CC(C)(C)C5)C3=O)c2CO)cc(Nc2ccncn2)c1=O | CDK5 with p35 | enzyme activity, inhibitor | 1 µM | inhibition | 3%
Cc1nn(C)cc1-c1nc2c(N3CCN(Cc4ccc(Cl)cc4)CC3)c(Cl)cnc2[nH]1 | CDK5 | binding, competition with immobilised ligand | 1 µM | remaining binding | 76%
N#CC1(c2ccccn2)CCN(Cc2cc(C(=O)O)c(=O)n3ccccc23)CC1 | CDK5 | cell-free assay, competition with immobilised ligand | 1 µM | remaining binding | 100%
CC(C)(C)c1cc(C=C(C#N)C#N)cc(Br)c1O | CDK5 with p35 | enzyme activity, inhibitor | 0.5 µM | remaining activity | 102%
Nc1ncc(-c2nc(N3CCOCC3)nc(N3CCOCC3)n2)c(C(F)F)n1 | CDK5 | binding, competition with immobilised ligand | 10 µM | remaining binding | 100%
COc1ncccc1-c1cnn2ccc(N3CCN(C(=O)OC(C)C)CC3)nc12 | CDK5 | binding, competition with immobilised ligand | 1 µM | remaining binding | 100%
Cn1cc(-c2cc(F)cc(N3CCn4c(cc5c4CCCC5)C3=O)c2CO)cc(Nc2ccc(N3CCN(C4COC4)CC3)cn2)c1=O | Cyclin-dependent kinase 5, with p25 (CDK5, Homo sapiens, UniProt Q00535) | enzyme activity, inhibitor | 0.1 µM | inhibition | 9%
